Measured values published in article PMC2951064 (Journal of Medicinal Chemistry, 2010).

Columns and labels:
wtBcr-Abl-Ba/F3 = assay: Antiproliferative activity on wtBcr-Abl-Ba/F3; format: cell-based, murine; conditions: for cellular Bcr-Abl inhibitory activity (in words): wild-type Bcr-Abl
E505K Bcr-Abl = assay: Antiproliferative activity on E505K Bcr-Abl mutant Ba/F3 cells; format: cell-based, murine; conditions: Mus musculus, BaF3, read-out: cellular EC50 E505K
How it was run: (§1)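 IL-3-dependent murine Ba/F3 cells were transfected with a pEYK vector carrying p210 Bcr-Abl with the point mutation. Cells were grown in RPMI 1640 with 10% FBS, 1% L-glutamine and 25 μg/mL zeocin at 37 °C under 5% CO2. Test compound was applied for 48 h, and proliferation was read by CellTiter-Glo luminescence.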

parental Ba/F3 = assay: Cytotoxicity on parental Ba/F3 cells; format: cell-based, murine; conditions: Mus musculus, BaF3, read-out: cellular EC50 Wt-Ba/F3
How it was run: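 Untransfected IL-3-dependent Ba/F3 cells were grown in RPMI 1640 with 10% FBS, 1% L-glutamine and 10% WEHI-conditioned medium as the IL-3 source, at 37 °C under 5% CO2. Cells were exposed to test compound for 48 h, and viability was measured by CellTiter-Glo luminescence.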

T315I Bcr-Abl [1] = assay: Antiproliferative activity on T315I Bcr-Abl mutant Ba/F3 cells; format: cell-based, murine; conditions: for EC50: Mus musculus, BaF3, read-out: cellular EC50 T315I
How it was run: as §1

T315I Bcr-Abl [2] = conditions: cited from earlier work
[3] = test system: panel of 80 diverse kinases; conditions: cited from earlier work
Y253H Bcr-Abl = conditions: background statement, ref not given; cited from earlier work
[4] = test system: 40 other tyrosine kinases; conditions: cited from earlier work
E255V Bcr-Abl = conditions: background statement, ref not given; cited from earlier work

SMILES | cellular Bcr-Abl inhibitory activity (in words) (wtBcr-Abl-Ba/F3) | other results
FC(F)(F)Oc1ccc(Nc2cncc(NCCN3CCOCC3)n2)cc1 [9e] | inactive | 
NC(=O)c1ccccc1-c1cc(Nc2ccc(OC(F)(F)F)cc2)ncn1 [5b] | inactive | 
FC(F)(F)Oc1ccc(CNc2cc(NCCN3CCOCC3)ncn2)cc1 [8g] | completely inactive | 
CS(=O)(=O)Nc1ccc(-c2cc(Nc3ccc(OC(F)(F)F)cc3)ncn2)cc1 [5h] |  | EC50 (E505K Bcr-Abl): > 10 µM; EC50 (parental Ba/F3): > 10 µM; EC50 (T315I Bcr-Abl [1]): > 10 µM
FC(F)(F)Oc1ccc(Nc2ncnc(NCCN3CCOCC3)n2)cc1 [9l, N2-(2-morpholinoethyl)-N4-(4-(trifluoromethoxy)phenyl)-1,3,5-triazine-2,4-diamine] | inactive | 
FC(F)(F)c1ccc(Nc2cc(-c3ccncc3)ncn2)cc1 [9j] | retained some activity | 
CN1CCN(C(=O)c2cc3c(Nc4ccc(OC(F)(F)F)cc4)ncnc3s2)CC1 [14d] |  | EC50 (E505K Bcr-Abl): > 10 µM; EC50 (parental Ba/F3): > 10 µM; fold more potent than 14c (wtBcr-Abl-Ba/F3; cellular Bcr-Abl EC50, versus compound lacking N-methylation (14c)): approximately 10 fold; EC50 (T315I Bcr-Abl [1]): > 10 µM
FC(F)(F)Oc1ccc(-c2cc(NCCN3CCOCC3)ncn2)cc1 [8e] | complete loss of cellular activity | 
O=C(NCCO)c1cccc(-c2cc(Nc3ccc(OC(F)(F)F)cc3)ncn2)c1 [compound 2, N-(2-Hydroxyethyl)-3-(6-(4-(trifluoromethoxy)phenylamino)pyrimidin-4-yl)benzamide] |  | synergy with nilotinib on proliferation of T315I Bcr-Abl (in words) (T315I Bcr-Abl [2]): capable of synergizing
COc1ccc(Nc2cc(NCCN3CCOCC3)ncn2)cc1 [8b] | complete loss of activity | 
Fc1ccc(Nc2cc(-c3ccncc3)ncn2)cc1 [9h] | complete loss in activity | 
FC(F)(F)Oc1ccc(Nc2ccc(NCCN3CCOCC3)nn2)cc1 [9f] | inactive | 
FC(F)(F)Oc1ccc(Nc2ccnc(NCCN3CCOCC3)n2)cc1 [9d] | inactive | 
CN(c1ccc(OC(F)(F)F)cc1)c1cc(-c2ccncc2)ncn1 [9g] | complete loss of cellular activity | 
Cc1cn(-c2cc(NC(=O)c3ccc(C)c(Nc4nccc(-c5cccnc5)n4)c3)cc(C(F)(F)F)c2)cn1 [nilotinib, reference compound] |  | EC50 (wtBcr-Abl-Ba/F3; Mus musculus, read-out: wt Bcr-Abl-Ba/F3 EC50): 40 nM
NC(=O)c1cccc(-c2cc(Nc3ccc(OC(F)(F)F)cc3)ncn2)c1 [compound 1] | active | inhibition of biochemical activity of a panel of 80 diverse kinases (in words) [3]: did not inhibit; activity on Y253H mutant (in words) (Y253H Bcr-Abl): active; inhibition of 40 other tyrosine kinases in cellular assays (in words) [4]: did not inhibit; activity on T315I gatekeeper mutant (in words) (T315I Bcr-Abl [1]): inactive; activity on E255V mutant (in words) (E255V Bcr-Abl): active
FC(F)(F)Oc1ccc(Oc2cc(NCCN3CCOCC3)ncn2)cc1 [8d] | complete loss of cellular activity | 
CN(c1ccc(OC(F)(F)F)cc1)c1cc(NCCN2CCOCC2)ncn1 [8a] | complete loss of cellular activity | 
